We go through three molecules from ChEMBL document CHEMBL3580541, “Mebamamides A and B, Cyclic Lipopeptides Isolated from the Green Alga Derbesia marina” (J Nat Prod, 2015).

The source made the active and inactive calls. The calls are words filed in the database; no cut-off is given here.

The subject of assay [1] is HL-60. The assay can be described thus: Induction of human HL60 cell differentiation into macrophages at 16 nM after 72 hrs by May-Giemsa staining based microscopy. The format is functional. An outline of the steps:
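HL60 cells were grown in RPMI with 10% heat-inactivated FBS, penicillin/streptomycin, amphotericin and L-glutamine at 37 °C in 5% CO2. They were seeded at 2 × 10^4 cells/well and treated for 72 h. Cells were washed once in PBS, stained with May–Giemsa, and examined by light microscopy for macrophage-like morphology.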

Assay [2] deals with HL-60. Description: Induction of human HL60 cell phagocytotic activity at 16 nM after 48 hrs by trypan based fluorescent microscopy. The assay is classed as functional. An outline of the steps: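 HL60 cells were seeded at 2 × 10^4 cells/well. FITC-conjugated latex beads and agent were added together, with TPA at 16 nM as the reference, and cells were incubated for 48 h. Uptake was assessed by fluorescence microscopy using a commercial phagocytosis kit run per the manufacturer's protocol.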

Assay [3] concerns HL-60. The assay can be described thus: Induction of cell adhesion in human HL60 cells at 100 uM measured upto 72 hrs by hemocytometry. The format is functional, cell-based. An outline of the steps:
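HL60 cells were seeded at 1 × 10^5 cells/well in 200 μL medium and given 100 μM compound; TPA at 16 nM served as comparator. Both fractions were counted by hemocytometer. Means ± SD of quadruplicate determinations.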

The subject of assay [4] is HL-60. The assay can be described thus: Cytotoxicity against human HL60 cells after 72 hrs by Trypan blue dye exclusion assay. The format is functional, cell-based. The following applies: HL-60, 72 h, in the assay text read “MTT assay” for “Trypan blue dye exclusion assay”. In outline: (§1)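 MTT read-out of proliferation. HeLa cells were grown in supplemented DMEM with 10% heat-inactivated FBS, seeded at 2 × 10^4 cells/well and cultured overnight. HL60 cells were grown in supplemented RPMI with 10% FBS and seeded at 1 × 10^5 cells/well. Compounds were added at 0.1−100 μM and incubated 72 h at 37 °C, 5% CO2.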

Assay [5] deals with HeLa. Description: Cytotoxicity against human HeLa cells after 72 hrs by Trypan blue dye exclusion assay. The following applies: in the assay text read “MTT assay” for “Trypan blue dye exclusion assay”. The assay is classed as functional, cell-based. In outline:
as §1
For orientation: Tetrazolium dyes change colour on reduction, which living cells bring about.

For assay [6], the system named is HL-60. The assay can be described thus: Induction of human HL60 cell phagocytotic activity at 100 uM after 48 hrs by trypan based fluorescent microscopy. The format is functional. In outline:
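Phagocytosis was run with a commercial kit. HL60 cells were seeded at 2 × 10^4 cells/well in 200 μL medium, given 20 μL FITC-conjugated latex bead suspension plus 100 μM compound or 16 nM TPA, incubated 48 h and examined by fluorescence microscopy.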

The subject of assay [7] is HL-60. The assay can be described thus: Induction of human HL60 cell differentiation into macrophages at 100 uM after 72 hrs by May-Giemsa staining based microscopy. The format is functional. An outline of the steps: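 Differentiation was judged by morphology. HL60 cells were seeded at 2 × 10^4 cells/well in 200 μL medium, treated 72 h with 100 μM compound or 16 nM TPA, washed once in PBS, stained with May−Giemsa and examined by light microscopy.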

Assay [8] deals with HeLa. Description: Cytotoxicity against human HeLa cells at 100 uM after 72 hrs by Trypan blue dye exclusion assay. The assay is classed as functional, cell-based. The following applies: in the assay text read “MTT assay” for “Trypan blue dye exclusion assay”. An outline of the steps:
as §1

For assay [9], the system named is HL-60. The assay can be described thus: Cytotoxicity against human HL60 cells at 100 uM after 72 hrs by Trypan blue dye exclusion assay. The format is functional, cell-based. An outline of the steps: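 HL60 cells were seeded at 1 × 10^5 cells/well in 24-well plates and exposed to 100 μM compound for 72 h. They were then stained with 0.8 mg/mL trypan blue. Viability was determined by counting stained (dead) cells.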

Take `CCCCCCCCCCCCCC(=O)O[C@@H]1[C@@H](C)[C@@]2(O)[C@@H](C=C(CO)C[C@]3(O)C(=O)C(C)=C[C@@H]23)[C@@H]2C(C)(C)[C@]12OC(C)=O`: the outcome in [1] and in assay [2] was Active.
Regarding `CC(=O)O[C@@H](CCCC[C@@H](O)CC(=O)N[C@H](CO)C(=O)N[C@@H](CC(C)C)C(=O)N1CCC[C@H]1C(=O)N[C@H](C)C(=O)N[C@@H]1C(=O)N[C@H](Cc2ccccc2)C(=O)N2CCC[C@H]2C(=O)N[C@H](CC(C)C)C(=O)N[C@@H](C(C)C)C(=O)O[C@@H]1C)C(C)C`, in assay [3], the result was inactive. Besides, the figures for the 50% inhibitory concentration (IC50) in assay [4] and in assay [5] were 19 µM and 48 µM, respectively.
On to `CC(C)C[C@H](NC(=O)[C@@H](CO)NC(=O)C[C@H](O)CCCC[C@H](O)C(C)C)C(=O)N1CCC[C@H]1C(=O)N[C@H](C)C(=O)N[C@@H]1C(=O)N[C@H](Cc2ccccc2)C(=O)N2CCC[C@H]2C(=O)N[C@H](CC(C)C)C(=O)N[C@@H](C(C)C)C(=O)O[C@@H]1C`, for which the outcome in [6], in [7] and in [3] was Active. The “growth inhibition (GI)” value in assay [8] and in assay [9] was “inactive” in each case.
